Test results as given in ChEMBL document CHEMBL4402547, “Synthesis and Pharmacological Characterization of Conformationally Restricted Retigabine Analogues as Novel Neuronal Kv7 Channel Activators” (J Med Chem, 2020).
Active and inactive are the calls of the source. The rule behind the calls is not given here.

Experiments:
[1] = target: T1, Potassium voltage-gated channel subfamily KQT member 2 (Homo sapiens, UniProt O43526); experiment: Activation of human Kv7.2 expressed in CHO cells assessed as delta V at 10 uM by whole cell patch clamp electrophysiology assay; format: cell-based
T1 sequence (O43526 whole entry): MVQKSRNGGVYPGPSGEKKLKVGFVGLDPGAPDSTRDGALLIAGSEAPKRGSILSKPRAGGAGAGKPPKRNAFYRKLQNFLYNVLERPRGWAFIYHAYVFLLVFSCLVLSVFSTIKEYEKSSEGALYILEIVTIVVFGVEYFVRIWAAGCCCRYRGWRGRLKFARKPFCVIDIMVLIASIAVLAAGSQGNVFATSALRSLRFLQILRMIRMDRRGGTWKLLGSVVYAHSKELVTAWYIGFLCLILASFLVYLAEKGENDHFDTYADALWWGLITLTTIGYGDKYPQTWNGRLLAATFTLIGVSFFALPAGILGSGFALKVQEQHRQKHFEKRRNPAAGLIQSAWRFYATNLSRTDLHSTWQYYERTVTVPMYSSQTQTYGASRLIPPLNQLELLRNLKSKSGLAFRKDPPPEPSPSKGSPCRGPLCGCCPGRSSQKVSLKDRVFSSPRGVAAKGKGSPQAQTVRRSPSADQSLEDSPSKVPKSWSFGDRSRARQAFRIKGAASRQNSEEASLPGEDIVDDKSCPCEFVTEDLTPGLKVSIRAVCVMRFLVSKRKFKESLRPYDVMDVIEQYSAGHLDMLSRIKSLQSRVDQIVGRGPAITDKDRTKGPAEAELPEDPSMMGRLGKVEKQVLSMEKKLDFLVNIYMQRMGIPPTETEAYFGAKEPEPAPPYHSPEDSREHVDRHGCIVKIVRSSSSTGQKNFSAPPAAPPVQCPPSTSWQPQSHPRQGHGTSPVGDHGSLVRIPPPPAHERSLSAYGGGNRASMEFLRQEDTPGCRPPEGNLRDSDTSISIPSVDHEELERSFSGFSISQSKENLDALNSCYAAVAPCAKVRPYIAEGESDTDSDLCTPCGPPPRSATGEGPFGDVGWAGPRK
Method in brief: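 Human Kv7.2 transiently expressed in CHO cells; whole-cell recordings at room temperature (20–22°C), pH 7.4 extracellular solution. 3-s ramps from −80 to +20 mV with 0.01–10 μM drug. ΔV taken as shift of the potential where current reaches 20% of peak, drug vs control, plotted against log concentration. Four-parameter logistic fit gives EC50; mean ± SD of ≥3 experiments.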

[2] = target: T2, Potassium voltage-gated channel subfamily KQT member 5 (Homo sapiens, UniProt Q9NR82); experiment: Activation of human Kv7.5 expressed in CHO cells assessed as increase in channel current amplitude by whole cell patch clamp electrophysiology assay; format: cell-based
T2 sequence (Q9NR82 whole entry): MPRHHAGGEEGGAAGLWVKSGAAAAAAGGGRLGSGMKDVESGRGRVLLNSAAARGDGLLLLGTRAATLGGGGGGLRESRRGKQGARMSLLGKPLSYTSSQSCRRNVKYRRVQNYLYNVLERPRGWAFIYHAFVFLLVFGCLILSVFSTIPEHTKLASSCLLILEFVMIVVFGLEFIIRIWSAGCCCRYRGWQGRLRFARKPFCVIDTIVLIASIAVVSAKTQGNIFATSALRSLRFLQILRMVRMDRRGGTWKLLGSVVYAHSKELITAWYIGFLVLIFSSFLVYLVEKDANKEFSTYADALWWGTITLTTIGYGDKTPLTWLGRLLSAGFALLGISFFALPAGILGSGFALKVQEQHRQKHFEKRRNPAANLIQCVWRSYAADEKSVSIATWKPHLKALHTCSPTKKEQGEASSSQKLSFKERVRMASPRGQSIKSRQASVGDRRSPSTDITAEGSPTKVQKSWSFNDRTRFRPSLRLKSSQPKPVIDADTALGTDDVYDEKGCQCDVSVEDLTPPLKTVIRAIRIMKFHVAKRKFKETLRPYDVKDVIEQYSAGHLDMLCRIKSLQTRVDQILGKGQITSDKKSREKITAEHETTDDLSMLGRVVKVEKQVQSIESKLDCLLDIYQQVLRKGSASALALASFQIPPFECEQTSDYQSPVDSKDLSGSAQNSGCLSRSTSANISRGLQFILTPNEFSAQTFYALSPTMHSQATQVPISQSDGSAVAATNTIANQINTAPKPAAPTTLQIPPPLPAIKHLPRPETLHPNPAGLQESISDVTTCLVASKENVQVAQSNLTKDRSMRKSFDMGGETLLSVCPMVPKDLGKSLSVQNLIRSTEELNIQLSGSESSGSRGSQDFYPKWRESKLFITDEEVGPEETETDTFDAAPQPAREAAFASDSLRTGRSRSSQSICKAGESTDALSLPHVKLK

[3] = target: T1, Potassium voltage-gated channel subfamily KQT member 2; experiment: Activation of human Kv7.2 expressed in CHO cells assessed as current amplitude at 10 uM measured after 200 secs upon drug wash-out at holding potential of -40 mV by whole cell patch clamp electrophysiology assay; format: cell-based
[4] = target: T2, Potassium voltage-gated channel subfamily KQT member 5; experiment: Activation of human Kv7.5 expressed in CHO cells assessed as delta V at 10 uM by whole cell patch clamp electrophysiology assay; format: cell-based
[5] = target: Voltage-gated potassium channel, KQT; KCNQ2(Kv7.2)/KCNQ3(Kv7.3) (Homo sapiens) (UniProt O43526+O43525); experiment: Activation of human Kv7.2/Kv7.3 expressed in CHO cells assessed as increase in channel current amplitude by whole cell patch clamp electrophysiology assay; format: cell-based
Method in brief: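 Human Kv7.2 plus Kv7.3 cDNAs co-transfected into CHO cells; whole-cell patch clamp at 20–22°C, extracellular solution pH 7.4. Drug applied at 0.01–10 μM to test concentration-dependent current increase.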

[6] = Photostability of compound in pH 7.4 buffer assessed as compound degradation at 100 ug/ml incubated for 2 hrs under natural solar light-irradiation by HPLC analysis relative to control
Method in brief: (§1)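 DMSO solutions diluted in pH 7.4 buffer, held in 1 cm quartz cells and exposed to natural daylight. Light-shielded controls kept at 37°C in foil. Aliquots drawn at set intervals and parent compound loss measured by UHPLC: C18 column, 0.1% TFA water/acetonitrile gradient, 45°C, detection at 254 nm.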

[7] = Hydrophobicity of compound assessed as self aggregating property by measuring decrease in ratio between fluorescence intensity peaks at 372 nm to 383 nm at 0.7 to 100 uM by pyrene based fluorescence spectroscopic method; format: physicochemical
Method in brief: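 DMSO stocks diluted in 0.9% NaCl to 0.7–100 μM, residual DMSO <0.1%. Pyrene used as probe, excited at 334 nm; emission recorded 200–700 nm, ten scans summed, at 25°C. Ratio of peak I (372 nm) to peak III (383 nm) intensity plotted against concentration.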

[8] = Lipophilicity, log P of the compound; format: physicochemical; details: octanol/water
[9] = Photostability of compound in pH 7.4 buffer assessed as compound degradation at 100 ug/ml incubated for 4 hrs under natural solar light-irradiation by HPLC analysis relative to control; method in brief: as §1
[10] = target: T1, Potassium voltage-gated channel subfamily KQT member 2; experiment: Activation of human Kv7.2 expressed in CHO cells assessed as increase in current amplitude at 10 uM measured at holding potential of 0 mV by whole cell patch clamp electrophysiology assay relative to control; format: cell-based
Method in brief: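 Transiently transfected CHO cells expressing human Kv7.2, whole-cell patch clamp at 20–22°C in HEPES-buffered saline pH 7.4. Cells held at −80 mV and ramped −80 to +20 mV over 3 s, before and during 10 μM drug. Ramp current at 0 mV taken as drug/control ratio; mean ± SEM of ≥3 cells, ≥2 transfections.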

[11] = target: UGT (phase 2 metabolism) (Homo sapiens, UniProt O60656+O75310+O75795+P06133+P0DTE4+P0DTE5+P16662+P19224+P22309+P22310+P35503+P35504+P36537+P54855+Q6UWM9+Q9BY64+Q9HAW7+Q9HAW8+Q9HAW9); experiment: Drug metabolism in human liver S9 fractions assessed as assessed as UGT-mediated phase 2 metabolism at 1 mM preincubated for 5 mins followed by NADPH addition and measured after 60 mins by RP-UHPLC-DAD analysis relative to control; format: ADME, subcellular; details: read-out: Drug metabolism
Method in brief: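 Compound (2 μL of 1 mM stock) in 100 mM phosphate buffer pH 7.4 with pooled human liver S9, preincubated 5 min, then NADPH added, 37°C for 60 min. For UGT: 5 mM UDPGA, alamethicin, 1 mM MgCl added; for NAT: 2 mM DTT, sulfamethazine, 4.5 mM acetyl DL-carnitine, 0.1 U/mL carnitine acetyltransferase. Stopped with ice-cold methanol; RP-UHPLC-DAD; % turnover = 100 − (60 min/0 min concentration × 100).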

[12] = target: T3, Potassium voltage-gated channel subfamily KQT member 1 (Homo sapiens, UniProt P51787); experiment: Activation of human Kv7.1 expressed in CHO cells assessed as channel current amplitude at 10 uM measured at holding potential of +20 mV and -40 mV by whole cell patch clamp electrophysiology assay; format: cell-based
T3 sequence (P51787 whole entry): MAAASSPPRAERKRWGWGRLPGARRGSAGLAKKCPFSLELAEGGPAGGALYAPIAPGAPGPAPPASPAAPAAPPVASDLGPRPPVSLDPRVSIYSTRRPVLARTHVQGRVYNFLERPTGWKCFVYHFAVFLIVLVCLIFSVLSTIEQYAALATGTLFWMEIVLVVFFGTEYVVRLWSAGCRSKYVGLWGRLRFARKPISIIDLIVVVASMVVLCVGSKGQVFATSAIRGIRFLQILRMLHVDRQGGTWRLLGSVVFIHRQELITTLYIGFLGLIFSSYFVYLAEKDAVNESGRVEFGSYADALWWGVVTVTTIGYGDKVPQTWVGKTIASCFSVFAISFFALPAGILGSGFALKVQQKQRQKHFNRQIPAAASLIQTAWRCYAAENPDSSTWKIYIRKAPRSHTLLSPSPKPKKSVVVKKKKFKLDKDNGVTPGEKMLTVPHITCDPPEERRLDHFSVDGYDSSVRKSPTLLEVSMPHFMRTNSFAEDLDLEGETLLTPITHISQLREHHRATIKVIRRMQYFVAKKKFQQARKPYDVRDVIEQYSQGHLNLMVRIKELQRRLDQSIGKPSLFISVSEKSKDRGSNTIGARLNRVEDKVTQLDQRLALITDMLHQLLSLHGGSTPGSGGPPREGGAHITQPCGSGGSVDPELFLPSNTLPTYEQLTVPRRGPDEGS

[13] = target: T1, Potassium voltage-gated channel subfamily KQT member 2; experiment: Activation of human Kv7.2 expressed in CHO cells assessed as increase in maximal channel conductance at 0.03 uM in constant voltage pulses by whole cell patch clamp electrophysiology assay; format: cell-based
Method in brief: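 Transiently transfected CHO cells (human Kv7.2 cDNA in pcDNA3.1, EGFP marker), recorded 24 h post-transfection by whole-cell patch clamp at 20–22°C; extracellular solution in mM 138 NaCl, 2 CaCl₂, 5.4 KCl, 1 MgCl₂, 10 glucose, 10 HEPES, pH 7.4. Constant voltage pulses before and after 0.03 μM compound; conductance/voltage curves fitted to double Boltzmann for V1/2 and maximal conductance.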

| SMILES | Activity [1] | EC50 [2] | Activity [3] | Activity [4] | Activity [5] | Drug degradation [6] | Activity [7] | logP [8] | Drug degradation [9] | Activity [10] | metabolised at 1 h, 1000 µM [11] | Activity [12] | Activity [13] | Ratio [10] |
| --- | --- | --- | --- | --- | --- | --- | --- | --- | --- | --- | --- | --- | --- | --- |
| CC(C)(C)CC(=O)Nc1ccc2c(ccn2Cc2ccc(C(F)(F)F)cc2)c1 | -30 mV | 0.35 µM | inactive | -19.7 mV | Dose-dependent effect | 0.96% | Active | 5.58 | 6.62% | Active | 7.42% |  |  |  |
| CCCCCCC(=O)Nc1ccc2c(ccn2Cc2ccc(C(F)(F)F)cc2)c1 | -29.5 mV | 1.07 µM | inactive | -25.6 mV | Dose-dependent effect | 1.36% | Active | 6.83 | 5.82% | Active |  | Not Active | Active |  |
| CCOC(=O)Nc1ccc(NCc2ccc(F)cc2)cc1N [EZOGABINE] | -25.4 mV | 0.8 µM |  | -21.95 mV |  | 9.65% | Not Active |  | 25.2% |  | 11.4% | Not Active | inactive | 2 |
